Laboratory results as given in ChEMBL document CHEMBL5038582, “Adamantyl Isothiocyanates as Mutant p53 Rescuing Agents and Their Structure-Activity Relationships” (J Med Chem, 2021).
Active and inactive are the calls of the source. The calls are words filed in the database; no cut-off is given here.

What was measured:
MDA-MB-468 [1] = test: Induction of apoptosis in human MDA-MB-468 cells expressing p53 R273H mutant assessed increase in number of Annexin-V stained cells at 6 to 12 uM incubated for 24 hrs by AnnexinV-FITC and PI staining based flow cytometry; format: functional, cell-based; details: dose 6-12 µM
In short: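 24 h treatment, DMSO control. Cells scraped, washed in PBS, then given fluorochrome-conjugated Annexin V for 15 min at RT in the dark, followed by PI (0.1 µg/ml) in binding buffer. Read by flow cytometry on LSRFortessa. Annexin V-positive cells expressed relative to the DMSO control.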

[2] = Octanol-water partition coefficient, logP of the compound by HPLC-MS analysis; format: physicochemical; details: 18 h
In short: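 Compound (10 µL of 10 mM DMSO stock) added to 0.5 mL octanol plus 0.5 mL sodium phosphate buffer pH 7.4. Stirred 18 h, centrifuged 2 h at 3600 rpm. Concentration in each phase measured by LC-MS on a C18 column.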

MCF7 [3] = test: Downregulation of p53 expression in human MCF7 cells at 6 to 12 uM measured after 24 hrs by immunoblot analysis; format: functional, cell-based; details: dose 6-12 µM
In short: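 24 h exposure to 6 or 12 μM, DMSO control. Lysis in Tris pH 8.0/NaCl/glycerol/NP-40/EDTA buffer with protease inhibitors. 20 µg (MDA-MB-231, MDA-MB-468) or 50 µg (MCF-7) of lysate run on 4-12% SDS-PAGE. Blot probed with p53 DO-1, GAPDH used for reprobe/loading. Triplicate experiments.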

MCF7 [4] = test: Cell cycle arrest in human MCF7 cells expressing wild type p53 assessed as accumulation of cells at G2/M phase at 6 uM measured after 24 hrs by PI staining based flow cytometry (reference value: 21.3%); format: functional
MDA-MB-468 [5] = test: Antiproliferative activity against human MDA-MB-468 cells transfected with p53 siRNA assessed as inhibition of cell growth at 5 to 25 uM measured after 24 hrs by WST-1 assay; format: functional, cell-based; details: dose 5-25 µM
In short: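 MDA-MB-468 cells plated at 50-60% confluence 24 h before transfection. p53 SMARTpool or non-specific siRNA (0.430 nmol) given with Lipofectamine 2000 in Opti-MEM for 5 h, repeated after 24 h. Drug or DMSO added 72 h after the first transfection. Proliferation read by WST-1, % of DMSO control.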

MDA-MB-231 = test: Cell cycle arrest in human MDA-MB-231 cells expressing p53 R280K mutant assessed as accumulation of cells at G1 phase at 6 uM measured after 24 hrs by PI staining based flow cytometry (reference value: 42.9%)

Structure (SMILES): [Se]=C=NCCC12CC3CC(CC(C3)C1)C2
- Activity (MDA-MB-468 [1]): Active
- logP [2]: 4.05

Structure (SMILES): S=C=NCCCC12CC3CC(CC(C3)C1)C2
- inhibition (MCF7 [3]): inactive
- Activity (MCF7 [4]): 24.3%
- Activity (MDA-MB-468 [5]): inactive
- Activity (MDA-MB-231): 48.2%
